Test results taken from BindingDB's records for doi:10.1021/jm00074a030 (Wellcome Research Laboratories, 1993).

Target: Thymidylate synthase (Homo sapiens, UniProt P04818)
Assay: Inhibition of purified human thymidylate synthase (TS) isolated from an Escherichia coli harboring a plasmid with thy A gene cloned from SV40 transformed human fibroblast cells
Method in brief: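 Purified recombinant human TS, expressed in E. coli from a thyA gene cloned from SV40-transformed human fibroblasts. Inhibition was measured by a modified tritium-release assay. Ki was estimated by treating compounds as tight-binding noncompetitive inhibitors.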

Chain of Thymidylate synthase (P04818 whole entry): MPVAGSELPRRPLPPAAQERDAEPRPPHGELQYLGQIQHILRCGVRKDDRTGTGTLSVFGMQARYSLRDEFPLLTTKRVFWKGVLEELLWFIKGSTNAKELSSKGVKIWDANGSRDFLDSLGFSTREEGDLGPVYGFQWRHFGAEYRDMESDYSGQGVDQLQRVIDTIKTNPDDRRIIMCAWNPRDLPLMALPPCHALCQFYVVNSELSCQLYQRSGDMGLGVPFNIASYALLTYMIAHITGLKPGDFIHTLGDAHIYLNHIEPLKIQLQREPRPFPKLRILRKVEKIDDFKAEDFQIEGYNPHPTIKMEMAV

| Compound | Ki [µM] |
| --- | --- |
| Nc1nc(O)c2c(ccc3ccc(Br)cc32)n1 | 0.02 |
| Nc1nc(O)c2c(ccc3ccc(NS(=O)(=O)c4ccc(C(=O)N[C@@H](CCC(=O)O)C(=O)O)cc4)cc32)n1 | 0.1 |
| Nc1nc2ccc3cc(S(=O)(=O)Nc4ccc(C(=O)N[C@@H](CCC(=O)O)C(=O)O)cc4)c(Br)cc3c2c(=O)[nH]1 | 16.4 |
